The subject of data set [1] is Mus musculus. As to the kind of experiment: In vivo inhibition of HSP90 in human GTL16 cells overexpressing c-Met xenografted in CD-1 nude mouse assessed as induction of HSP70 protein expression at 50 mg/kg, ip administered as q5d/week for 2 weeks starting 3 days after tumor injection measured at 6 hrs post last dose by Western blot analysis. It is filed as functional, organism-based. Set-up: dose 50 mg/kg. For orientation: A xenograft is tissue or cells of one species grown in another, often human tumour cells in immunodeficient mice.

The test system of data set [2] is Mus musculus. Description: In vivo inhibition of HSP90 in human A431 cells overexpressing EGFR xenografted in CD-1 nude mouse assessed as induction of HSP70 protein expression at 50 mg/kg, ip administered as q5d/week for 2 weeks starting 3 days after tumor injection measured at 2 hrs post last dose by Western blot analysis. Set-up: dose 50 mg/kg. It is filed as functional, organism-based. Particulars: A-431.

In a further data set the test system is GTL 16. Description: Antitumor activity against human GTL16 cells overexpressing c-Met xenografted in CD-1 nude mouse assessed as tumor growth inhibition at 50 mg/kg, ip administered as q5d/week for 2 weeks starting 3 days after tumor injection measured on day 5 post last dose relative to vehicle-treated control. It counts as functional, organism-based. Set-up: dose 50 mg/kg. A digest of the protocol:
(§1)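 Female athymic nude mice, 5-6 weeks old; 5 × 10^6 exponentially growing tumor cells inoculated s.c. in right flank. Treatment i.p. from day 3 after tumor injection. Tumor volume measured biweekly as d²·D/2. TVI% = 100 − (mean TV treated/mean TV control × 100), evaluated 5 days after last treatment; Mann-Whitney test vs vehicle group.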

In data set [3] the test system is Mus musculus. Description: In vivo inhibition of HSP90 in human A431 cells overexpressing EGFR xenografted in CD-1 nude mouse assessed as downregulation of CDK4 protein expression at 50 mg/kg, ip administered as q5d/week for 2 weeks starting 3 days after tumor injection measured at 2 hrs post last dose by Western blot analysis. It counts as functional, organism-based. Set-up: dose 50 mg/kg. To be noted: A-431.

In data set [4] the test system is Mus musculus. Description: In vivo inhibition of HSP90 in human GTL16 cells overexpressing c-Met xenografted in CD-1 nude mouse assessed as downregulation of CDK4 protein expression at 50 mg/kg, ip administered as q5d/week for 2 weeks starting 3 days after tumor injection measured at 6 hrs post last dose by Western blot analysis. It is filed as functional, organism-based. Set-up: dose 50 mg/kg.

Data set [5] can be described thus: Toxicity in ip dosed CD-1 nude mouse xenografted with human A431 cells overexpressing EGFR administered as q5d/week for 2 weeks starting 3 days after tumor injection measured on day 5 post last dose. It is filed as organism-based, A-431. Particulars: in vivo. A digest of the protocol:
(§2)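 Female athymic nude mice, 5–6 weeks old, implanted s.c. in the right flank with 5 × 10^6 exponentially growing tumour cells and given i.p. doses (mg/10 mL/kg) over 2 weeks starting 3 days after implantation. Toxicity endpoints were maximum body weight loss, BWL% = 100 − [(mean BW day x / mean BW day 1) × 100], and deaths occurring before the first control death.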

The nature of data set [6]: Metabolic stability in human plasma assessed as compound remaining at 5 uM measured at 120 mins by LC/MS analysis. It counts as ADME, cell-free. A digest of the protocol: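 Compound added to human plasma at 5 µM final and incubated at 37 °C for up to 120 min. Samples quenched in two volumes of chilled acetonitrile and centrifuged at 4 °C. Remaining compound quantified by LC/MS.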

In data set [7] the test system is Mus musculus. Description: In vivo inhibition of HSP90 in human A431 cells overexpressing EGFR xenografted in CD-1 nude mouse assessed as downregulation of AKT protein expression at 50 mg/kg, ip administered as q5d/week for 2 weeks starting 3 days after tumor injection measured at 2 hrs post last dose by Western blot analysis. Set-up: dose 50 mg/kg. It counts as functional, organism-based. To be noted: A-431.

The subject of data set [8] is Mus musculus. As to the kind of experiment: In vivo inhibition of HSP90 in human GTL16 cells overexpressing c-Met xenografted in CD-1 nude mouse assessed as downregulation of AKT protein expression at 50 mg/kg, ip administered as q5d/week for 2 weeks starting 3 days after tumor injection measured at 6 hrs post last dose by Western blot analysis. It counts as functional, organism-based. Set-up: dose 50 mg/kg.

The test system of the next data set is A-431. Description: Antitumor activity against human A431 cells overexpressing EGFR xenografted in CD-1 nude mouse assessed as tumor growth inhibition at 50 mg/kg, ip administered as q5d/week for 2 weeks starting 3 days after tumor injection measured on day 5 post last dose relative to vehicle-treated control. It counts as functional, organism-based. Set-up: dose 50 mg/kg. A digest of the protocol: as §1

A short description of data set [9]: Toxicity in ip dosed CD-1 nude mouse xenografted with GTL16 cells overexpressing c-Met administered as q5d/week for 2 weeks starting 3 days after tumor injection measured on day 5 post last dose. It is filed as organism-based. To be noted: in vivo. In a few lines: as §2
Data set [10] relates to Mus musculus. Description: In vivo inhibition of HSP90 in human A431 cells overexpressing EGFR xenografted in CD-1 nude mouse assessed as downregulation of EGFR protein expression at 50 mg/kg, ip administered as q5d/week for 2 weeks starting 3 days after tumor injection measured at 2 hrs post last dose by Western blot analysis. It counts as functional, organism-based. Set-up: dose 50 mg/kg. To be noted: A-431.

The test system of data set [11] is NCI-H460. As to the kind of experiment: Cell cycle arrest in human NCI-H460 cells assessed as accumulation at G2/M phase at 2 times IC50 after 24 to 72 hrs by propidium iodide staining-based FACS flow cytometric analysis. It counts as functional. In general terms: A flow cytometer gives signals particle by particle.
Data set [12] has as its system NCI-H460. Description: Induction of apoptosis in human NCI-H460 cells assessed as cell with hypodiploid DNA content at 2 times IC50 after 24 to 72 hrs by propidium iodide staining-based FACS flow cytometric analysis. It is filed as functional.
The subject of data set [13] is Mus musculus. As to the kind of experiment: In vivo inhibition of HSP90 in human GTL16 cells overexpressing c-Met xenografted in CD-1 nude mouse assessed as downregulation of c-Met protein expression at 50 mg/kg, ip administered as q5d/week for 2 weeks starting 3 days after tumor injection measured at 6 hrs post last dose by Western blot analysis. Set-up: dose 50 mg/kg. It counts as functional, organism-based.

Calls of active or inactive are those of the source. No cut-off for these calls is given here.

Usually amount remaining stands for the share of the starting amount still present when the sample was taken. On to `CCNC(=O)c1noc(-c2cc(C(C)C)c(O)cc2O)c1-c1ccc(CN2CCOCC2)cc1` [LUMINESPIB], for which the inhibition entry in the data set on Mus musculus [1], with Mus musculus [2], with Mus musculus [3], in the data set on Mus musculus [4], in the data set with Mus musculus [7] and with Mus musculus [8] was “Active” throughout. For the same molecule, the inhibition result with Mus musculus [10] and in the data set on Mus musculus [13] was “Active” each time. Also, the TGI entry in the data set on GTL 16 and in the data set on A-431 was “Active” each time. Further, the MTD at 2 weeks in [5] and in data set [9] was 50 mg/kg in each case. Moreover, the amount remaining at 2 h, 5 µM in [6] is 56%. Further, the result in the data set with NCI-H460 [11] and with NCI-H460 [12] was Active.

The record behind these values is ChEMBL document CHEMBL3232837, “Synthesis and evaluation of new Hsp90 inhibitors based on a 1,4,5-trisubstituted 1,2,3-triazole scaffold” (J Med Chem, 2014).
